# Source: PubChem BioAssay
# Lmaj promast = reduces viability of Leishmania major promastigotes | resazurin fluorescence viability | inhibition, % at 10 µM | 200,000 compounds, 9% hits | AID 1063; in the data active means inhibition above about 50%;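 further: promastigotes grown with compound for 44 hours at 28 °C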
# Lipid droplet = hepatic lipid droplet formation modulation; 240,000 compounds, 0.4% hits; inhibition, % at 6.5 µM; AML12 mouse hepatocytes, oleate lipid droplets, BODIPY imaging; AID 1656;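 active means lipid droplet intensity inhibited by at least 50%, with more than 500 cells counted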
#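 Material – mouse AML12 hepatocyte cell line, fixed after treatment · Compound dosing – one dose, 6.5 µM compound · Times – compound with oleate, overnight · Measured by – Image-based BODIPY and DAPI two-channel analysis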
# MPTP inh = blocks calcium-induced mitochondrial swelling | isolated mouse mitochondria, Ca2+ swelling absorbance, 30 min | inhibition, % at 10 µM | 360,000 compounds, 1.4% hits;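 active means inhibition of 50% or more, scaled per plate between neutral and stimulator controls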;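 further: 0% = DMSO wells given calcium and 100% = 1 mM EGTA wells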
# T cruzi repl = T. cruzi replication inhibition. T. cruzi beta-gal in NIH3T3, luminescence, 90 h. AID 1885. 300,000 compounds, 1.4% hits. inhibition, % (no concentration beside the values);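 active means mean inhibition across valid replicates above about 55%, limit read from the data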;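 further: signal also drops with host cell toxicity which is not excluded here; 0% = plate median of DMSO wells and 100% = zero luminescence signal; higher percent means less beta-gal luminescence so fewer parasites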
#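 Read-out: Parasite load inhibition, % | Test system: Mouse NIH/3T3 fibroblasts infected with β-gal-expressing T. cruzi Tulahuen C4 | Amount: 5,000 cells/well | Medium: DMEM, 2% fetal bovine serum | Signal: GalScreen β-gal luminescence, detergent lysis, 60 min | Timing: 3 h attach, ≥90 h co-culture | Also added: Tulahuen C4 trypomastigotes, 5000/well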
# Redox H2O2 prof = compounds producing H2O2 with reducing agent – biochemical, NIH compound library profiling, artefact control for MLSCN library redox annotation, primary screen. 200,000 compounds, 0.03% hits. activation, % at 10 µM. DTT-dependent redox cycling H2O2, phenol red/HRP absorbance; 100% = 100 µM peroxide control, 0% = buffer;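 active means activation of at least 50% relative to the plate's high and low controls in the primary single-dose screen; inactive means activation below 50%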;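 further: compound incubated with DTT at 0.8 mM final as the reducing agent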
# * marks the source's active call; other numbers are inactive results; ? = inconclusive; nt = no result shown; ! = not confirmed by another sample. This excerpt belongs to a sample that is enriched for hits.
SMILES,Lmaj promast,Lipid droplet,MPTP inh,T cruzi repl,Redox H2O2 prof
COc1ccc(NC(=O)c2cc(S(=O)(=O)N(Cc3ccccc3)c3ccccc3)ccc2Cl)cn1,93.8*,-0.9,8.7,23.0,-0.4
CCOc1ccc2nc(C)cc(Nc3ccc4c(c3)OCCO4)c2c1,100.7*,nt,4.7,49.9,1.8
CCN(CC)CCC(C)OC(=O)c1ccc(O)cc1O (stereo unspecified),39.5,2.3,1.5,29.2,-0.1
COc1cc(/C=N/Nc2nc3ccccc3[nH]2)cc(OC)c1O,22.1,-4.2,-0.2,-54.9,0.3
Cc1ccc(S(=O)(=O)N(C(=O)c2ccco2)c2cc3sc(=O)oc3c3ccccc23)cc1,97.7*,14.2,0.5,-4.5,-0.5
COc1ccc(NC(=S)N2CCC(N(C)CC3CCCO3)CC2)cc1 (stereo unspecified),93.4*,-1.7,-1.0,-10.0,0.2
COc1ccc(OC)c(CN2CCN(C(=O)CN3C(=O)NC4(CCCC4)C3=O)CC2)c1,nt,nt,-0.3,-3.0,nt
CCc1cc(/C(Cc2ccccn2)=N\Nc2ccccc2)c(O)cc1O,59.5*,2.3,-6.2,-18.6,-0.1
Cc1ccc(/C=N/NC(=O)c2cc(-c3ccncc3)nc3ccccc23)o1,nt,-156.0,-0.6,-3.0,nt
FC(F)(F)c1cccc(NC(=S)NNC(=S)Nc2ccc(Cl)cc2)c1,nt,3.6,nt,56.4*,nt
COc1ccc(-c2nc(NC(=O)c3ccc(OCC(=O)N4CCOCC4)c(OC)c3)sc2C)cc1,61.1*,96.0*,0.3,12.8,0.0
O=C(Nc1ncc(Cl)cc1Cl)c1c(F)cccc1Cl,9.9,14.3,-0.2,4.7,-2.1
O=C(c1ccc(N2CCCCCC2)c([N+](=O)[O-])c1)N1CCc2ccccc21,88.5*,1.3,nt,17.4,0.6
CCN(CC)CCOc1ccc2c(c1)C(=NO)c1cc(OCCN(CC)CC)ccc1-2,100.5*,nt,0.6,48.9,0.8
COc1ccc2[nH]c(=O)c(CN(C(=O)c3cccnc3)c3ccccc3C)cc2c1,nt,1.0,0.5,2.5,nt
CCc1ccc2[nH]c(=O)c(CN(CCCN3CCOCC3)C(=O)Nc3ccccc3)cc2c1,21.1,11.8,-6.5,-1.9,1.4
CCOC(=O)c1ccc(NC(=O)N2CCN(CCc3ccccc3)CC2)cc1,63.8*,-2.8,-2.0,11.7,2.2
N#C/C(=N\Nc1ccc(F)cc1)C(=N)N1CCCCCC1,49.4,-0.7,-1.0,22.0,-2.0
O=C(/C=C/c1cc([N+](=O)[O-])ccc1OC(F)F)Nc1ccc(OC(F)F)cc1,-2.6,18.0,-0.1,23.1,-1.1
CN1CCN(C(=O)c2ccc(CSc3ccc(Cl)cc3)cc2)CC1,100.3*,-20.5,17.5,7.8,0.5
O=C1c2ccccc2C(c2nnnn2Cc2ccccc2)N1Cc1cccnc1 (stereo unspecified),nt,nt,0.2,nt,nt
O=C(c1cc2n(n1)C(C(F)(F)F)CC(c1ccco1)N2)N1CCc2ccccc2C1 (stereo unspecified),54.3*,0.8,-5.3,8.8,-0.7
O=C(Nc1ccccc1)N1CCN(c2cccc(C(F)(F)F)c2)CC1,89.6*,31.2,3.1,-27.5,0.1
CCS(=O)(=O)C1=NSC2=NC(=O)/C(=C\c3ccc(OC(=O)c4ccco4)cc3)C(=N)N21,nt,-4.1,-0.9,4.2,nt
O=C(CN1CCCc2ccccc21)N/N=C/c1ccc(O)cc1O,98.3*,9.1,3.8,-4.2,0.2
SMILES,Lmaj promast,Lipid droplet,MPTP inh,T cruzi repl,Redox H2O2 prof
CCCOC1OC(=O)c2c1ccc(OC)c2OC (stereo unspecified),-1.7,-1.4,1.4,-7.3,-0.3
O=C(NCc1ccccc1)C(c1ccncc1)N(C(=O)c1csnn1)c1cccc(F)c1 (stereo unspecified),nt,-8.6,-0.7,-2.6,nt
CCn1c(=NC(=O)c2ccc(S(=O)(=O)N(C)C)cc2)sc2cccc(OC)c21,70.5*,1.3,1.5,?,-0.6
Cc1cc(C)c(C#N)c(N2CCN(Cc3ccccc3)CC2)n1,16.6,-1.1,1.3,11.3,0.3
COc1cc(CNc2nnnn2C)ccc1OCc1c(F)cccc1Cl,-11.0,15.6,0.5,6.1,-0.2
O=C(CCN1CCCCC1)NNC(=S)NC(=O)c1ccc(Br)cc1,75.0*,-19.4,-0.3,-46.5,0.0
O=C(CSc1ccc(Cl)cc1)N1CCN(c2c(Cl)cccc2[N+](=O)[O-])CC1,64.8*,nt,2.6,46.8,1.4
COCc1ccc(C(=O)NC2CCCc3c2cnn3-c2cc(C)cc(C)c2)s1 (stereo unspecified),nt,-11.1,7.8,23.2,nt
Cc1cc(=O)n2ccsc2n1,-5.2,1.8,-0.8,-4.4,-0.9
CN(C(=O)c1cccc(NC(=O)Cc2ccc([N+](=O)[O-])cc2)c1)C1CCCCC1,nt,nt,4.5,nt,nt
Cc1cccc(-c2n[nH]c([N+](=O)[O-])n2)c1,-3.9,nt,0.7,2.3,-8.7
CCCCOc1ccc(OCCCN2CCOCC2)cc1,99.8*,7.2,-2.4,4.2,-0.7
COc1ccc(Cc2noc(CN3CCN(Cc4cccc(Cl)c4)CC3)n2)cc1OC,4.6,-35.3,-0.4,59.9*,-0.9
CCc1cccc(CC)c1NC(=O)c1cc(CN2C(=O)c3ccccc3C2=O)ccc1OC,88.1*,4.5,-5.0,2.5,-0.7
O=C(Nc1nc(-c2ccccn2)cs1)c1ncc(Cl)c(Cl)c1Cl,100.5*,nt,-0.6,35.2,1.4
CCNC(=S)N/N=C/c1cccc(/C=N/NC(=S)NCC)c1,-3.8,5.4,3.6,-13.7,0.4
COc1cc(-c2cc(C(=O)NN3CCN(C)CC3)c3ccccc3n2)cc(OC)c1OC,90.9*,4.3,nt,-5.1,0.2
O=C(c1ccco1)N(CCCN1CCOCC1)c1nc(-c2ccc(F)cc2)cs1,20.5,nt,0.6,68.8*,0.7
CCCCC(=Nc1ccc(N)cc1)C1=C(O)C(C(=O)OC)C(C)(C)CC1=O (stereo unspecified),68.0*,-8.3,0.5,-7.5,-1.8
CN(C)S(=O)(=O)c1ccc(N2CCCC2)c(C(=O)NCC2COc3ccccc3O2)c1 (stereo unspecified),nt,nt,0.4,2.3,nt
NS(=O)(=O)c1ccc(-c2c(-c3ccccc3)sc3ccccc23)cc1,nt,nt,1.0,nt,nt
CCN(CC)CCOC(=O)c1ccc(NC(=O)C2(c3ccccc3)CCCC2)cc1,69.5*,nt,23.5,14.6,-4.2
CS(=O)(=O)NCC(c1ccco1)N1CCN(c2ccc(F)cc2)CC1 (stereo unspecified),-0.6,-7.2,-1.1,-16.2,0.6
CCCC(=O)Nc1cccc(S(=O)(=O)N(C)c2ccccc2)c1,67.4*,-24.4,0.0,-13.3,-0.1
CCOC(=O)c1c(NC(=O)COC(=O)c2ccccc2NC)sc(C(=O)N(C)C)c1C,nt,4.0,0.5,58.7*,nt
Cc1nn(-c2ccccc2)c(Cl)c1C(=O)OCC(=O)NCCc1ccccc1,nt,2.5,0.8,-15.2,nt
CN(C)C(=O)C12CCC(C)(C(=O)C1Br)C2(C)C (stereo unspecified),nt,-5.4,-1.1,8.7,nt
O=[N+]([O-])c1ccc(S(=O)(=O)CC(CN2CCCCC2)N2CCCCC2)cc1 (stereo unspecified),100.6*,13.9,-0.2,-2.7,0.9
